The values below come from ChEMBL document CHEMBL2346625 (Bioorg Med Chem, 2013).

One data set relates to Streptococcus pyogenes. Kind of data set: Growth inhibition of Streptococcus pyogenes UMAA2616 at 50 uM relative to control. It is filed as organism-based. The settings on record: in vitro. In a few lines:
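Diluted 1:1000 into THY containing compound at 50 μM in 0.1% DMSO and grown in triplicate at 37 °C to OD600 ≈ 1.0. Growth given as OD600 test/DMSO control; mean of at least three experiments ± SD.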

The subject of data set [1] is Liver. As to the kind of experiment: (§1) Half life in mouse liver microsomes at 0.5 to 1 uM by LC-MS/MS analysis. It is filed as ADME, Microsome. The settings on record: microsomes, 1 µM. Background: Liver microsomes are vesicles of endoplasmic reticulum, rich in cytochrome P450 enzymes.
Data set [2] is described as follows: Kinetic solubility of the compound in aqueous Todd Hewitt bacterial media at 0.87 to 99 uM by UV/Vis spectrophotometry. The format is physicochemical. The settings on record: read-out: Kinetic_solubility. In a few lines:
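10 mM DMSO stocks serially diluted in DMSO, then added 1:100 to Todd-Hewitt broth at 37 °C, giving final 0.87–99 μM. Plate shaken, incubated 5 min at 37 °C, and OD600 read (n = 3). Solubility taken as the midpoint between the first concentration with OD600 ≥ 0.005 AU above background and the preceding concentration, ± half the interval.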

In the next data set the target is T1, Streptokinase (Streptococcus pyogenes, UniProt P96471).
T1 sequence (P96471 whole entry): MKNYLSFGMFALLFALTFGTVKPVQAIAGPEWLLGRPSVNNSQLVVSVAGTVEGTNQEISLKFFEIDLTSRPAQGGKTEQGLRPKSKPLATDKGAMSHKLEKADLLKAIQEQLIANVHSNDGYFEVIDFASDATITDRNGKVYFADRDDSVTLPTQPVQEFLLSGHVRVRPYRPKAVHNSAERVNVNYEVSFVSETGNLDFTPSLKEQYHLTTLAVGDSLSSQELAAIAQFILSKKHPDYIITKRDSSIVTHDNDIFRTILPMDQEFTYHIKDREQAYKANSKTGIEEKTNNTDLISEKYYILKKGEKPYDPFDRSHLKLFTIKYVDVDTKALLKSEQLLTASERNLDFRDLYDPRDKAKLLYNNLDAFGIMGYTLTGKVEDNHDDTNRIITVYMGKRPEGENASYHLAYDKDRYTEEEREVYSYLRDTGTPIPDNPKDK

Data set [3] is described as follows: as §1. It is filed as ADME, Microsome. The settings on record: liver microsomes.
Data set [4] concerns Liver. As to the kind of experiment: Metabolic stability in mouse liver microsomes assessed as oxidation of compound. The format is ADME, Microsome.
Data set [5] is described as follows: Kinetic solubility of the compound in phosphate-buffered saline at 0.87 to 99 uM by UV/Vis spectrophotometry. The format is physicochemical. The essentials:
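10 mM DMSO stocks serially diluted in DMSO, then added 1:100 to PBS at 37 °C, giving final 0.87–99 μM. Plate shaken, incubated 5 min at 37 °C, and OD600 read (n = 3). Solubility taken as the midpoint between the first concentration with OD600 ≥ 0.005 AU above background and the preceding concentration, ± half the interval.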

In data set [6] the target is T2, Streptokinase (Streptococcus pyogenes) (UniProt P96471).
T2 sequence (whole entry): T1 sequence (P96471 whole entry)
Kind of data set: Inhibition of Streptococcus pyogenes UMAA2616 streptokinase assessed as cleavage of S-2403 to colored product p-nitroaniline at 50 uM after 2 hrs relative to control. In a few lines:
(§2)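 UMAA2616 grown in THY (0.1% DMSO, compound at 5 or 50 μM) at 37 °C to OD600 ≈ 1.0, then centrifuged. Supernatant mixed with PBS, human plasma and S-2403 plasmin substrate and incubated 2 h at 37 °C; A405 read. Activity came from a DMSO-culture standard curve, was corrected for growth by OD600 and expressed as test/control. Mean of at least three experiments ± SD.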

Data set [7] deals with T2, Streptokinase (Streptococcus pyogenes). As to the kind of experiment: Inhibition of Streptococcus pyogenes UMAA2616 streptokinase assessed as cleavage of S-2403 to colored product p-nitroaniline at 5 uM after 2 hrs relative to control. The essentials:
as §2

Molecules are shown by their SMILES. In brackets after ≈: the same amount, converted by molar mass.

`C=CCn1c(SCc2ccc(OC)cc2)nc2c(c1=O)C1(CCCCC1)Cc1ccccc1-2` gave a T/C in the data set with Streptococcus pyogenes of 1.05. In turn, `C=CCn1c(SCC)nc2c(c1=O)C(C)(C)Cc1ccc(OCCOC)cc1-2` returned a T/C in the data set with Streptococcus pyogenes of 1.02.

On to `C=CCn1c(SCC)nc2c(c1=O)C(C)(C)Cc1cc(OCCOC)ccc1-2`, for which the T/C in the data set with Streptococcus pyogenes came out at 0.85. The compound `C=CCn1c(SC)nc2c(c1=O)C1(CCCCC1)Cc1ccccc1-2` showed a t1/2 with Liver [1] of 13.5 min. For the same compound, the solubility kinetic in data set [2] stood at 22 µM (≈ 7.76 µg/mL). In the data set on Liver [1], `CCn1c(SCCOC)nc2c(c1=O)C(C)(C)Cc1ccccc1-2` yielded a t1/2 of 0.8 min. The compound also yielded a T/C with Streptococcus pyogenes of 0.39.

In the case of `C=CCn1c(SCCOC)nc2c(c1=O)C(C)(C)Cc1cc(C(=O)NCc3ccccc3)ccc1-2`, in the data set with Streptococcus pyogenes, the T/C is on record as 1.07.

As to `C=CCn1c(SCCOC)nc2c(c1=O)C(C)(C)Cc1cc(C(=O)O)ccc1-2`, the T/C in the data set with Streptococcus pyogenes is recorded as 0.86. The same measure, in the same setting: the same measure for `C=CCn1c(SCC)nc2c(c1=O)C(C)(C)Cc1cc(OCCCCCCC)ccc1-2`: 1.05; for `C=CCn1c(SCc2ccc(NC(C)=O)cc2)nc2c(c1=O)C1(CCCCC1)Cc1ccccc1-2`: 0.96. The compound `C=CCn1c(SCc2ccccc2)nc2c(c1=O)C1(CCCCC1)Cc1ccccc1-2` [CCG-102487] displayed a t1/2 in the data set on Liver [1] of 0.6 min. Besides, in the data set on Streptococcus pyogenes, the T/C turned out to be 0.96. For the same compound, the IC50 at Streptokinase is over 50 µM. Also, the solubility kinetic in [2] was found to be 9 µM (≈ 3.86 µg/mL). Consider `CCSc1nc2c(c(=O)n1CC(F)(F)F)C(C)(C)Cc1ccc(OC)cc1-2`, for which the half-life in data set [3] is 3 min. The T/C with Streptococcus pyogenes turned out to be 1.01. Turning to `C=CCn1c(SCCOC)nc2c(c1=O)C1(CCCCC1)Cc1ccccc1-2`, in the data set on Liver [4], the Stability result is on record as “Stable”. The compound further came in with a t1/2 in the data set with Liver [1] of 6.4 min. For the same compound, the T/C in the data set on Streptococcus pyogenes worked out at 0.99. Besides, the solubility kinetic in data set [2] worked out at 9 µM (≈ 3.57 µg/mL).

Turning to `C=CCn1c(SCC#N)nc2c(c1=O)C(C)(C)Cc1ccccc1-2`, the t1/2 with Liver [1] is 20.6 min. This compound also showed a T/C in the data set on Streptococcus pyogenes of 1. In addition, the solubility kinetic turned out to be 3 µM (≈ 1.01 µg/mL) in data set [5] and 34.5 µM (≈ 11.6 µg/mL) in [2]. In the case of `C=CCn1c(OCC)nc2c(c1=O)C(C)(C)Cc1ccccc1-2`, the t1/2 in the data set with Liver [1] is 0.9 min. In the data set with Streptococcus pyogenes, this compound yielded a T/C of 0.5. On to `C=CCn1c(SCc2ccccc2)nc2c(c1=O)C(C)(C)Cc1ccccc1-2`, for which the solubility kinetic in data set [2] came to 9 µM (≈ 3.5 µg/mL). In the data set with Streptococcus pyogenes, `C=CCn1c(SCC(=O)OCC)nc2c(c1=O)C(C)(C)Cc1ccccc1-2` came in with a T/C of 1.01. In turn, `C=CCn1c(OCC)nc2c(c1=O)C1(CCCCC1)Cc1ccccc1-2` returned a T/C with Streptococcus pyogenes of 1.02. Also, in data set [2], the solubility kinetic is 14.5 µM (≈ 5.08 µg/mL). Consider `C=CCn1c(SCc2ccccn2)nc2c(c1=O)C(C)(C)Cc1ccccc1-2`, for which the T/C with Streptococcus pyogenes came to 1.05. As to `C=CCn1c(NCC)nc2c(c1=O)C1(CCCCC1)Cc1ccccc1-2`, the T/C in the data set with Streptococcus pyogenes is reported as 0.32. Besides, in data set [2], the solubility kinetic was 9 µM (≈ 3.15 µg/mL).

Compound `C=CCn1c(NCC)nc2c(c1=O)C(C)(C)Cc1cc(CC(=O)OCC)ccc1-2` registered a T/C in the data set with Streptococcus pyogenes of 1.02. With `COCCSc1nc2c(c(=O)n1CCc1ccc(OC)cc1)C(C)(C)Cc1ccccc1-2`, the T/C is 0.61 in [6], 0.71 in data set [7] and 0.97 with Streptococcus pyogenes. The same compound showed a half-life in data set [3] of 9.4 min. The compound `C=CCn1c(SCCCC)nc2c(c1=O)C1(CCCCC1)Cc1ccccc1-2` [CCG-2979] showed a t1/2 in the data set on Liver [1] of 37.2 min. This compound also registered a T/C with Streptococcus pyogenes of 0.95. Besides, the values for the solubility kinetic in [5] and in data set [2] were 2 µM (≈ 0.789 µg/mL) and 9 µM (≈ 3.55 µg/mL), respectively. For the same compound, the IC50 against Streptokinase was over 50 µM. `C=CCn1c(SCC)nc2c(c1=O)C(C)(C)Cc1cc(OCCCC)ccc1-2` showed a T/C in the data set with Streptococcus pyogenes of 0.87. In the data set with Liver [1], `C=CCn1c(NCC)nc2c(c1=O)C(C)(C)Cc1ccccc1-2` yielded a t1/2 of 1.1 min. Moreover, the T/C in the data set with Streptococcus pyogenes was 0.06. Compound `C=CCn1c(SCC(N)=O)nc2c(c1=O)C(C)(C)Cc1ccccc1-2` came in with a t1/2 in the data set with Liver [1] of under 2 min. In the data set with Streptococcus pyogenes, this compound returned a T/C of 1. In turn, `C=CCn1c(SCCOC)nc2c(c1=O)C(C)(C)Cc1ccccc1-2` came in with a t1/2 in the data set with Liver [1] of 1.7 min. For the same compound, the solubility kinetic in [2] came to 22.5 µM (≈ 8.02 µg/mL). Take `C=CCn1c(SCC)nc2c(c1=O)C(C)(C)Cc1cc(OCCc3ccccc3)ccc1-2`: the T/C with Streptococcus pyogenes turned out to be 1.01. As to `C=CCn1c(SCCO)nc2c(c1=O)C(C)(C)Cc1ccccc1-2`, the T/C in the data set with Streptococcus pyogenes is on record as 0.06.

`CCn1c(SCc2ccccc2)nc2c(c1=O)C1(CCCC1)Cc1ccccc1-2`: the T/C with Streptococcus pyogenes was found to be 1.07.

`C=CCn1c(SCCN(C)C)nc2c(c1=O)C1(CCCCC1)Cc1ccccc1-2` had a T/C in the data set on Streptococcus pyogenes of 0.88. Still for that read-out and setting: with `C=CCn1c(SCCOC)nc2c(c1=O)C(C)(C)Cc1cc(C(=O)NCCc3c[nH]cn3)ccc1-2` the figure was 0.99.

For orientation: IC50 means the point on the concentration scale where inhibition reaches its midpoint. Read a low IC50 as greater potency in that assay. Usually half-life stands for how long it takes for the measured level to halve.
